Source: ChEMBL document CHEMBL1133219, “Design and evaluation of dihydroisoquinolines as potent and orally bioavailable human cytomegalovirus inhibitors” (Bioorg Med Chem Lett, 2000)
In brackets after ≈: the same amount, converted by molar mass.

Experiments:
[1] = system: Human betaherpesvirus 5; assay: Antiviral activity determined against human cytomegalovirus (HCMV) in Hs 68 cell line by plaque reduction assay; assay type: functional, organism-based; conditions: Human betaherpesvirus 5, Hs68
[2] = system: Hs68; assay: Cytotoxic activity in Hs 68 cell line by inhibition of cell proliferation; assay type: functional; conditions: Homo sapiens
[3] = (§1) Half life was evaluated at 50 mg/kg of compound dose, administered perorally in mice; assay type: ADME, organism-based; design: dose 50 mg/kg, route oral; conditions: mouse, in vivo, po
In short: (§2)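 Mouse PK with plasma levels after oral dosing. Mean plasma data analysed non-compartmentally. Terminal slope (λz) obtained from the concentration-time curve, and t1/2 taken as 0.693/λz. Data are means of triplicates (SD<8%).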

[4] = Pharmacokinetic studies were carried out in vivo after administration of compound at 5 mg/kg intravenously in mice; assay type: ADME, organism-based; design: dose 5 mg/kg, route intravenous; conditions: mouse, iv
In short: (§3)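 Mice dosed po or iv, and plasma sampled over time. Non-compartmental analysis of mean plasma concentrations gave Cmax, AUC and t1/2. AUC taken by linear trapezoidal method from zero to last sample, extrapolated to infinity with terminal slope λz. t1/2 = 0.693/λz. Mean of triplicates (SD<8%).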

[5] = system: Mus musculus; assay: The area under concentration-time curve(AUC) was determined at 50 mg/kg of compound dose, administered perorally in mice; assay type: ADME, organism-based; design: dose 50 mg/kg, route oral; conditions: in vivo, po; in short: as §3
[6] = Pharmacokinetic studies were carried out in vivo after administration of compound at 50 mg/kg perorally in mice; assay type: ADME, organism-based; design: dose 50 mg/kg, route oral; conditions: mouse, po; in short: as §3
[7] = system: Mus musculus; assay: The area under concentration-time curve(AUC) was determined at 5 mg/kg of compound dose, administered intravenously in mice; assay type: ADME, organism-based; design: dose 5 mg/kg, route intravenous; conditions: in vivo, iv; in short: as §3
[8] = Pharmacokinetic studies were carried out in vivo after administration of compound at 5 mg/kg perorally in mice; assay type: ADME, organism-based; design: dose 5 mg/kg, route oral; conditions: mouse, po; in short: as §3
[9] = system: Mus musculus; assay: The area under concentration-time curve(AUC) was determined at 5 mg/kg of compound dose, administered perorally in mice; assay type: ADME, organism-based; design: dose 5 mg/kg, route oral; conditions: in vivo, po; in short: as §3
[10] = system: Mus musculus; assay: as §1; assay type: ADME, organism-based; design: dose 50 mg/kg, route oral; conditions: in vivo, po; in short: as §2
[11] = system: Mus musculus; assay: The area under concentration-time curve(AUC) was determined at 50 mg/kg of compound dose, administered intravenously in mice; assay type: ADME, organism-based; design: dose 50 mg/kg, route intravenous; conditions: in vivo, iv; in short: as §3
[12] = Percent oral bioavailability was determined after administration of compound at 50 mg/kg perorally in mice; assay type: ADME, organism-based; conditions: mouse, in vivo, read-out: BA
In short: (§4)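 Mouse PK comparing oral and intravenous dosing. AUC estimated by linear trapezoid from time zero to last sample, extrapolated to infinity via terminal slope. Oral bioavailability calculated as AUCpo,0-∞/AUCiv,0-∞ at the corresponding dose. Mean of triplicate data (SD<8%).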

[13] = Percent oral bioavailability was determined after administration of compound at 5 mg/kg perorally in mice; assay type: ADME, organism-based; conditions: mouse, in vivo, read-out: BA; in short: as §4
[14] = Half life was evaluated at 5 mg/kg of compound dose, administered perorally in mice; assay type: ADME, organism-based; design: dose 5 mg/kg, route oral; conditions: mouse, in vivo, po; in short: as §2
[15] = system: Mus musculus; assay: Half life was evaluated at 5 mg/kg of compound dose, administered intravenously in mice; conditions: in vivo, iv
[16] = Pharmacokinetic studies were carried out in vivo after administration of compound at 50 mg/kg intravenously in mice; assay type: ADME, organism-based; design: dose 50 mg/kg, route intravenous; conditions: mouse, iv; in short: as §3

| Structure (SMILES) | IC50 [1] [mg/L] | CC50 [2] [mg/L] | further results |
| --- | --- | --- | --- |
| COc1ccccc1CNC(=O)c1ccc2c(Br)nccc2n1 | > 25 | ~25 (≈ 67.2 µM) |  |
| COc1ccccc1CNC(=O)c1ccc2c(C)nccc2n1 | > 10 | > 25 |  |
| COc1ccccc1CNC(=O)c1ccc2c(Cl)nccc2n1 | > 10 | ~3.2 (≈ 9.76 µM) |  |
| O=C(NCCc1cccs1)C1=Cc2ccncc2CC1 | 0.17 (≈ 0.598 µM) | 15 (≈ 52.7 µM) |  |
| COc1ccccc1CNC(=O)c1ccc2c(F)nccc2n1 | ~10 (≈ 32.1 µM) | ~10 (≈ 32.1 µM) |  |
| COc1ccccc1CNC(=O)c1ccc2c(N)nccc2n1 | ~10 (≈ 32.4 µM) | ~12.5 (≈ 40.5 µM) |  |
| COc1ccccc1CNC(=O)c1ccc2c(OC)nccc2n1 | > 25 | > 50 |  |
| COc1ccccc1CNC(=O)C1CCc2cnccc2C1 (centres undefined) | 25 (≈ 84.4 µM) | 100 (≈ 337 µM) |  |
| COc1ccccc1CNC(=O)c1ccc2c[n+]([O-])ccc2n1 | > 25 | 100 (≈ 323 µM) |  |

More lines, main results first:

| IC50 [1] [mg/L] | Structure (SMILES) | CC50 [2] [mg/L] | further results |
| --- | --- | --- | --- |
| 0.71 (≈ 2.55 µM) | O=C(NCCc1ccccc1)C1=Cc2ccncc2CC1 | 25 (≈ 89.8 µM) |  |
| 0.68 (≈ 2.11 µM) | CC(C)Oc1ccccc1CNC(=O)C1=Cc2ccncc2CC1 | 12.5 (≈ 38.8 µM) |  |
| 0.64 (≈ 2.17 µM) | COc1ccccc1CNC(=O)C1=Cc2ccncc2CC1 | > 50 | half-life [3]: 42.3 min; Cmax [4]: 6.94 µg/mL; AUC [5]: 734 ug m-1 min-1; Cmax [6]: 12.5 µg/mL; AUC [7]: 57 ug m-1 min-1 |
| 0.1 (≈ 0.315 µM) | O=C(NCCc1c[nH]c2ccccc12)C1=Cc2ccncc2CC1 | 5 (≈ 15.8 µM) | Cmax [8]: 0.6 µg/mL; AUC [9]: 21 ug m-1 min-1; half-life [3]: 72.5 min; T1/2 [10]: 43.9 min; AUC [11]: 2914 ug m-1 min-1; Cmax [4]: 5.56 µg/mL; AUC [5]: 1762 ug m-1 min-1; bioavailability [12]: 60.4%; bioavailability [13]: 22.5%; Cmax [6]: 15.1 µg/mL; half-life [14]: 15.2 min; AUC [7]: 94 ug m-1 min-1; T1/2 [15]: 14.2 min; Cmax [16]: 57.8 µg/mL |
| 0.23 (≈ 0.68 µM) | COc1ccc(OC)c(CCNC(=O)C2=Cc3ccncc3CC2)c1 | > 50 |  |
| 10 (≈ 32.4 µM) | COc1ccccc1CCNC(=O)C1=Cc2ccncc2CC1 | > 25 |  |
